PMI act: phosphomannose isomerase (human) activation. purified human PMI, coupled resazurin fluorescence, 20 min; active compounds read high; 1 = vehicle control, 0 substrate-free wells. activation factor at 20 µM. 0.005% of 190,000 active. AID 1214;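 active = activation factor of 2 or more at 20 µM, relative to plate controls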
PMI act hi M6P: activators of human phosphomannose isomerase at near-saturating mannose 6-phosphate | 0.34% of 190,000 active | coupled PMI enzyme assay, resazurin fluorescence, 20 min; active compounds read high; 1 = untreated enzyme, 0 = substrate-free blank | AID 1216 | activation factor at 20 µM;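 active = activation factor of 2 or more at 20 µM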
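Material: human phosphomannose isomerase with PGI, G6PDH, diaphorase coupling enzymes. Quantity: 15 ng/mL PMI. Medium: HEPES pH 7.4 buffer with MgCl2 and Tween-20. Reagent: Near-saturating mannose-6-phosphate, 1.0 mM. Compound: 20 µM single dose. Times: enzyme reaction with compound 20 min at room temperature. Detection: resorufin fluorescence at Ex 544/Em 590 nm.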
TNAP act hiacc: increases human TNAP activity under high phosphate acceptor concentration; P05186; purified TNAP, CDP-star luminescence, 1 M DEA, 30 min; active compounds read high; 0 = EDTA background, 1 = DMSO-only activity; activation factor at 20 µM; 200,000 tested, under 10 active; AID 1136;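 active = activation factor at least 2 at 20 µM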
Target sequence (P05186 whole entry, looked up): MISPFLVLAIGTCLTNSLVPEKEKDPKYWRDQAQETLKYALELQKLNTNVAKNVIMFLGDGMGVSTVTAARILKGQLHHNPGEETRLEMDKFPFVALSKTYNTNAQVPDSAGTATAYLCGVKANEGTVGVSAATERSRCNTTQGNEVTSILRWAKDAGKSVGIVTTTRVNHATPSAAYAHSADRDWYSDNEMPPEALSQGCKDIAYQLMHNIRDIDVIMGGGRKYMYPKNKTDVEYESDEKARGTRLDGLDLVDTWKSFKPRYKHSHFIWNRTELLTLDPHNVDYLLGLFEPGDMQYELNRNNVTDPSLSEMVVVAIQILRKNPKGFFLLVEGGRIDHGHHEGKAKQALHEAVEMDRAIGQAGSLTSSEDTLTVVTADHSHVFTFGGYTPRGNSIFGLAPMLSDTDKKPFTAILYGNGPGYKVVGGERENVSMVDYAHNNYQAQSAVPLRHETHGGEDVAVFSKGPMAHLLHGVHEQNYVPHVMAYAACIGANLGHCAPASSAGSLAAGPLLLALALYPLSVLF
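Measured by: Luminescent substrate turnover signal | Test system: Human TNAP | Input: TNAP 1/800 final | Dosing: 20 µM single point | Schedule: 30 min, room temperature | Controls: EDTA wells as negative control, DMSO wells as positive control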
TNAP inh hi DEA: inhibitors of human TNAP at high phosphate acceptor concentration; P05186; 0.03% of 200,000 active; purified TNAP, CDP-star luminescence, 1 M DEA; inhibition, % at 20 µM;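 active = over 50% inhibition of tissue-nonspecific alkaline phosphatase at 20 µM in the single-dose screen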
TNAP inh noacc: inhibitors of human TNAP without phosphate acceptor | P05186 | purified TNAP, CDP-star luminescence, 30 min | inhibition, % at 20 µM | 0.26% of 200,000 active | AID 1012;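 active = tissue-nonspecific alkaline phosphatase inhibition above about 50% at 20 µM in the single-dose screen, limit read from the data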
A number is an active result; – = inactive; · = no result given. An excerpt weighted towards active compounds, which were near 0.62% of everything screened.

SMILES | PMI act | PMI act hi M6P | TNAP act hiacc | TNAP inh hi DEA | TNAP inh noacc
CCn1c(SCC(=O)Nc2sc3c(c2C#N)CCCC3)nnc1-c1ccncc1 | – | – | – | 77.1 | 58.0
O=C(O)c1cc(N2N=C(C(F)(F)F)/C(=C/C=C/c3ccco3)C2=O)ccc1Cl | – | 2.2 | – | – | –
NNC(=O)c1cc2c(N3CCC(Cc4ccccc4)CC3)ncnc2s1 | – | – | – | – | –
CCc1ccc(S(=O)(=O)NC(=S)Nc2ccccc2)cc1 | – | – | – | – | –
Cc1c(C2Nc3ccccc3C(=O)N2O)cnn1C (configuration not stated) | – | – | – | – | –
O=C(N/N=C/c1cccnc1)C(O)(c1ccccc1)c1ccccc1 | – | – | – | – | –
Cc1nc2c3cnn(-c4ccc(C)c(C)c4)c3ncn2n1 | – | – | – | – | 81.2
Cc1cc(C)c2c(=O)[nH]c(SCc3ccccc3)nc2n1 | – | – | – | – | –
CCSc1ccc2nnc(-c3cccc(F)c3)n2n1 | – | 2 | – | – | –
Fc1cccc(Nc2nc(Cl)nc(Cl)n2)c1 | – | 2.2 | – | – | –
CCOc1ccc(CC(=O)C2C(=O)CCCC2=O)cc1OCC | – | 2.1 | – | – | –
Oc1c(Cl)cc(Cl)cc1C1=NNC(c2ccc(Cl)cc2)C1 (configuration not stated) | – | 2.6 | – | – | –
CN(C)S(=O)(=O)Nc1cc(Cl)cc(Cl)c1 | – | – | – | – | –
O=C(O)C1CCCCC1C(=O)Nc1cc(C(F)(F)F)ccc1Cl (configuration not stated) | – | – | – | – | –
N#Cc1cc2cc3c(cc2nc1SCC(=O)OC1CCCCC1)OCO3 | – | – | – | – | –
COc1ccc(-c2[nH]ncc2CN(C)C(C)c2cccs2)c(F)c1 (configuration not stated) | – | – | – | – | –
CC(C)(C)c1ccc(/C=N/Nc2cccc(C(=O)O)c2)cc1 | – | 2 | – | – | –
O=C(COc1ccccc1C(=O)N/N=C\c1ccc(O)c(O)c1)N/N=C/c1ccc(O)c(O)c1 | – | – | – | 59.9 | 92.4
COc1cccc(C2Nc3ccccc3C(=O)N2O)c1O (configuration not stated) | – | – | – | – | 74.5
N#Cc1c(NC(=O)CSc2nnc(-c3ccccc3)o2)sc2c1CCCC2 | – | – | – | 62.9 | –
N#Cc1c(NC(=O)CSc2nnc(-c3ccccc3O)n2-c2ccccc2)sc2c1CCCC2 | – | – | – | – | –
CC1CN(C(=O)c2ccc(COc3ccccc3Br)o2)CC(C)O1 (configuration not stated) | – | – | – | – | –
O=C(NC(=S)NCc1ccccc1)c1ccccc1[N+](=O)[O-] | · | · | – | – | –
CC(=O)CSc1nc2cc3c(cc2cc1C#N)OCCO3 | – | 2 | – | – | –
COCCN(Cc1cc2cc(C)c(C)cc2nc1Cl)C(=O)N1CCOCC1 | – | – | – | – | –
SMILES | PMI act | PMI act hi M6P | TNAP act hiacc | TNAP inh hi DEA | TNAP inh noacc
NC(=O)c1c(NC(=O)CSc2nnc(-c3ccccc3)n2CC2CCCO2)sc2c1CCC2 (configuration not stated) | – | – | – | – | –
Oc1ccc(Cl)cc1C1=NNC(c2ccc(Cl)cc2)C1 (configuration not stated) | – | – | – | – | –
CCOC(=O)CC1=NN(c2ccccc2)C(=O)/C1=C\c1ccc(N(C)C)cc1 | – | – | – | – | –
S=C(N=Nc1ccccc1)NNc1ccccc1 | – | 2.7 | – | – | –
Cc1sc(N/N=C/c2cccnc2)nc1-c1ccc(Cl)cc1 | – | – | – | – | –
CCn1cc(C2C(C(=O)Nc3cc(C)ccn3)=C(C)NC3=C2C(=O)CC(C)(C)C3)c(C)n1 (configuration not stated) | – | – | – | – | –
O=[N+]([O-])c1cccc(Nc2nc(Cl)nc(Cl)n2)c1 | – | – | – | – | –
CC1CCC(C(=O)NNC(=O)c2cc(-c3ccco3)[nH]n2)CC1 (configuration not stated) | – | – | – | – | –
CC1=NN(c2ccccc2)C(=O)/C1=C/C=C/c1ccc(N(C)C)cc1 | – | – | – | 53.6 | 50.5
O=C(O)c1cccc(N/N=C/c2cc(Br)cc(Br)c2O)c1 | – | – | – | – | –
COc1ccc(-c2[nH]ncc2CNC(C)CCn2cccn2)c(F)c1 (configuration not stated) | – | – | – | – | 72.5
O=C1CC[C@@H](CN(Cc2ccccn2)Cc2nc(-c3ccc(C(F)(F)F)cc3)no2)N1 | – | – | – | – | –
CCOc1cc(/C=C2/NC(=O)NC2=O)cc(Br)c1OCc1ccc(C(=O)O)cc1 | – | – | – | – | –
N#Cc1c(NC(=O)CSc2nnc(-c3ccncc3)n2CC2CCCO2)sc2c1CCCC2 (configuration not stated) | – | – | – | 51.1 | –
CCc1ccc(/C=C2\Oc3cc(OS(C)(=O)=O)ccc3C2=O)cc1 | – | – | – | – | –
Cc1ccc(-c2cc(C(=O)N/N=C/C=C/c3ccccc3)n[nH]2)s1 | – | – | – | – | –
COC(=O)c1ccc2c(c1)C(=O)/C(=C/c1ccc(O)cc1)O2 | – | – | – | 55.0 | –
Cc1ccc(-c2cc(C(=O)O)n[nH]2)s1 | – | – | – | – | 77.2
O=C(O)c1cccc(N/N=C/c2ccc(-c3ccccc3)cc2)c1 | – | 2.7 | – | – | –
O=C(O)c1cccc(N/N=C/c2cccnc2)c1 | 2 | 2.5 | – | – | –
Cc1sc(NC(=O)CSc2nnc(-c3ccccc3)o2)c(C#N)c1C | – | – | – | – | –
Cc1onc(-c2c(F)cccc2Cl)c1C(=O)OCC(=O)c1c(N)n(C)c(=O)n(C)c1=O | – | – | – | – | –
NN/C(=C\[N+](=O)[O-])Nc1ccccc1 | – | 2.6 | – | – | –
Clc1ccc(N/N=C/c2cccnc2)cc1 | – | 2.4 | – | – | –
Cc1ccc(N/N=C/c2ccc(N3CCOCC3)cc2)cc1C | – | 2 | – | – | –
SMILES | PMI act | PMI act hi M6P | TNAP act hiacc | TNAP inh hi DEA | TNAP inh noacc
COc1ccc(-c2[nH]ncc2CNC(C)c2cn(C)nc2C)c(F)c1 (configuration not stated) | – | – | – | – | 74.0
NN/C(=C\[N+](=O)[O-])Nc1ccc(Cl)cc1 | – | 2 | – | – | –
CCN(CC)S(=O)(=O)c1ccc(C(=O)NC(C)(C)C)cc1 | – | – | – | – | –
O=C(O)c1cc(-c2ccco2)[nH]n1 | – | – | – | – | 51.2
Cn1c(NNC(=O)C2CCCCC2)cc(=O)n(C)c1=O | – | – | – | – | –
COc1ccc(-c2cnnc(N/N=C/c3ccc(O)c(O)c3)n2)cc1 | – | – | – | – | 56.2
Cc1cccn2c(CN3CCCC(c4ccccc4)C3)c(C(=O)N3CCOCC3)nc12 (configuration not stated) | – | – | – | – | –
